Experimental data: ChEMBL document CHEMBL4368928, “New hybrid trifluoromethylquinolines as antiplasmodium agents” (Bioorg Med Chem, 2019)
pEC50, pIC50: −log10 of the molar value.

Assays:
Plasmodium falciparum = test: Antimalarial activity against chloroquine-resistant and mefloquine-sensitive Plasmodium falciparum W2 ring stage form infected in human erythrocytes by spectrophotometric analysis; format: functional, organism-based
Outline: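 W2 clone grown in A+ human erythrocytes in RPMI 1640 with 1% Albumax II. Sorbitol-synchronized rings at 1.5% hematocrit and 0.05% parasitemia; compounds from 10 mg/mL DMSO stock, final 0.02% DMSO; triplicate per dose. Growth read by anti-HRPII ELISA (TMB, A450) versus drug-free cultures; IC50 from sigmoid dose-response fits.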

[1] = Cytotoxicity in African green monkey BGM cells assessed as reduction in cell viability incubated for 24 hrs by MTT assay; format: cell-based; conditions: Chlorocebus aethiops
Outline: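 BGM monkey kidney cells kept in RPMI 1640 with 10% heat-inactivated fetal serum at 37 °C, 5% CO2. Seeded at 5 × 10^3 cells/well and allowed to adhere 18 h. Exposed 24 h to 200–25 μg/mL from a 20 mg/mL DMSO stock. MTT added for 3 h, formazan dissolved in DMSO, OD read at 570/630 nm. Viability as % of untreated control; EC50 derived from this.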

[2] = Selectivity index, ratio of EC50 for African green monkey BGM cells to IC50 for chloroquine-resistant mefloquine-sensitive Plasmodium falciparum W2 ring stage form infected in human erythrocytes; format: toxicity, cell-based; conditions: read-out: Selectivity Index
Outline: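 SI = BGM EC50 / W2 IC50. BGM cells seeded at 5 × 10^3/well, adhered 18 h, exposed 24 h at 37 °C, 5% CO2 to 200–25 µg/mL (20 mg/mL DMSO stock). MTT added 3 h, formazan in DMSO, OD 570/630 nm; viability as % untreated. W2 IC50 from HRPII ELISA on synchronized rings.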

Plasmodium berghei [3] = test: Antimalarial activity against Plasmodium berghei NK65 infected in mouse assessed as reduction in parasite growth at 20 mg/kg, po administered daily for 3 consecutive days and measured on day 5 post parasite inoculation relative to control; format: functional; parameters: scale not given: the % may be the effect or the level left
Outline: (§1)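 Suppressive test: mice inoculated i.p. with 1 × 10^5 P. berghei NK65-infected erythrocytes, randomized about 24 h later to groups of five. Dosed orally once daily for three consecutive days, freshly diluted in 3% DMSO in RPMI; vehicle controls included. Parasitemia was read on days 5, 7 and 9 from Giemsa-stained, methanol-fixed tail-blood thin smears at 1000X. Inhibition is given relative to untreated mice, taken as 100% growth.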

Plasmodium berghei [4] = test: Antimalarial activity against Plasmodium berghei NK65 infected in mouse assessed as reduction in parasite growth at 20 mg/kg, po administered daily for 3 consecutive days and measured on day 7 post parasite inoculation relative to control; format: functional; parameters: scale not given: the % may be the effect or the level left; outline: as §1
Plasmodium berghei [5] = test: Antimalarial activity against Plasmodium berghei NK65 infected in mouse assessed as reduction in parasite growth at 20 mg/kg, po administered daily for 3 consecutive days and measured on day 9 post parasite inoculation relative to control; format: functional; parameters: scale not given: the % may be the effect or the level left; outline: as §1
Plasmodium berghei [6] = test: Antimalarial activity against Plasmodium berghei NK65 infected in mouse assessed as parasite survival at 20 mg/kg, po administered daily for 3 consecutive days (reference value: 13+/- 3 days); format: functional
Outline: (§2)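 P. berghei NK65 (weekly blood passage); mice infected i.p. with 1 × 10^5 infected erythrocytes, grouped five per cage about 24 h later. Dosed orally once daily for three days in 3% DMSO/RPMI: test compounds at 50 mg/kg, CQ and MQ at 20 mg/kg, vehicle controls. Tail-blood Giemsa thin smears on days 5, 7 and 9; survival recorded in days.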

Plasmodium berghei [7] = test: Antimalarial activity against Plasmodium berghei NK65 infected in mouse assessed as reduction in parasite growth at 50 mg/kg, po administered daily for 3 consecutive days and measured on day 5 post parasite inoculation relative to control; format: functional; parameters: scale not given: the % may be the effect or the level left; outline: as §1
Plasmodium berghei [8] = test: Antimalarial activity against Plasmodium berghei NK65 infected in mouse assessed as reduction in parasite growth at 50 mg/kg, po administered daily for 3 consecutive days and measured on day 7 post parasite inoculation relative to control; format: functional; parameters: scale not given: the % may be the effect or the level left; outline: as §1
Plasmodium berghei [9] = test: Antimalarial activity against Plasmodium berghei NK65 infected in mouse assessed as reduction in parasite growth at 50 mg/kg, po administered daily for 3 consecutive days and measured on day 9 post parasite inoculation relative to control; format: functional; parameters: scale not given: the % may be the effect or the level left; outline: as §1
Plasmodium berghei [10] = test: Antimalarial activity against Plasmodium berghei NK65 infected in mouse assessed as parasite survival at 50 mg/kg, po administered daily for 3 consecutive days (reference value: 13+/- 3 days); format: functional; outline: as §2

**Q.** With FC(F)(F)c1cc(N2CCOCC2)c2cccc(C(F)(F)F)c2n1 as the compound, how does the pIC50 (Plasmodium falciparum) read?
**A.** < 3.84

**Q.** And the pEC50 [1]?
**A.** 2.77

**Q.** And the selectivity ratio [2]?
**A.** < 11.7

**Q.** With FC(F)(F)c1cc(Nc2ccccc2C(F)(F)F)c2cccc(C(F)(F)F)c2n1 as the compound, how does the pIC50 (Plasmodium falciparum) read?
**A.** 4.48

**Q.** What about the pEC50 [1] of the same compound?
**A.** > 4.72

**Q.** And the selectivity ratio [2]?
**A.** < 0.57

**Q.** With Oc1ccc(Nc2cc(C(F)(F)F)nc3c(C(F)(F)F)cccc23)cc1 as the compound, how does the pIC50 (Plasmodium falciparum) read?
**A.** 4.62

**Q.** And the pEC50 [1]?
**A.** 3.17

**Q.** And the selectivity ratio [2]?
**A.** < 27.9

**Q.** What does the source list for FC(F)(F)c1cc(Nc2ccccn2)c2cccc(C(F)(F)F)c2n1?
**A.** pIC50 (Plasmodium falciparum): 4.71; pEC50 [1]: > 4.35; selectivity ratio [2]: < 2.29

**Q.** With Clc1ccc2c(Nc3ccncc3)ccnc2c1 as the compound, how does the pIC50 (Plasmodium falciparum) read?
**A.** 4.93

**Q.** What about the pEC50 [1] of the same compound?
**A.** 3.11

**Q.** What about the selectivity ratio [2] of the same compound?
**A.** 67

**Q.** With CCN(CC)CCCC(C)Nc1ccnc2cc(Cl)ccc12 (stereo not given) [CHLOROQUINE] as the compound, how does the pEC50 [1] read?
**A.** 3.04

**Q.** And the Activity (Plasmodium berghei [3])?
**A.** 99%

**Q.** And the Activity (Plasmodium berghei [4])?
**A.** 99%

**Q.** What about the Activity (Plasmodium berghei [5]) of the same compound?
**A.** 84%

**Q.** And the Survival (Plasmodium berghei [6])?
**A.** 24 days

**Q.** With Fc1ccc(Nc2cc(C(F)(F)F)nc3c(C(F)(F)F)cccc23)cc1 as the compound, how does the pIC50 (Plasmodium falciparum) read?
**A.** 4.80

**Q.** And the pEC50 [1]?
**A.** > 4.37

**Q.** And the selectivity ratio [2]?
**A.** < 2.67

**Q.** What does the source list for FC(F)(F)c1cc(Nc2nnc(C(F)(F)F)[nH]2)c2cccc(C(F)(F)F)c2n1?
**A.** pIC50 (Plasmodium falciparum): 4.94; pEC50 [1]: 4.07; selectivity ratio [2]: 7.3

**Q.** With FC(F)(F)c1cc(Nc2ncccn2)c2cccc(C(F)(F)F)c2n1 as the compound, how does the pIC50 (Plasmodium falciparum) read?
**A.** 5.08

**Q.** And the pEC50 [1]?
**A.** < 3.25

**Q.** And the selectivity ratio [2]?
**A.** > 66.5

**Q.** What about the Activity (Plasmodium berghei [7]) of the same compound?
**A.** 61%

**Q.** What about the Activity (Plasmodium berghei [8]) of the same compound?
**A.** 35%

**Q.** What about the Activity (Plasmodium berghei [9]) of the same compound?
**A.** 31%

**Q.** What about the Survival (Plasmodium berghei [10]) of the same compound?
**A.** 13 days

**Q.** With COc1ccc(Nc2cc(C(F)(F)F)nc3c(C(F)(F)F)cccc23)cc1OC as the compound, how does the pIC50 (Plasmodium falciparum) read?
**A.** 5.32

**Q.** What about the pEC50 [1] of the same compound?
**A.** 3.89

**Q.** And the selectivity ratio [2]?
**A.** 27

**Q.** With O[C@@H](c1cc(C(F)(F)F)nc2c(C(F)(F)F)cccc12)[C@H]1CCCCN1 (relative stereo) [(S,R)-MEFLOQUINE] as the compound, how does the pIC50 (Plasmodium falciparum) read?
**A.** 7.72

**Q.** What about the pEC50 [1] of the same compound?
**A.** 4.82

**Q.** What about the selectivity ratio [2] of the same compound?
**A.** 789

**Q.** And the Activity (Plasmodium berghei [3])?
**A.** 98%

**Q.** What about the Activity (Plasmodium berghei [4]) of the same compound?
**A.** 98%

**Q.** And the Activity (Plasmodium berghei [5])?
**A.** 99%

**Q.** What about the Survival (Plasmodium berghei [6]) of the same compound?
**A.** >30 days

**Q.** With FC(F)(F)c1cc(N2CCNCC2)c2cccc(C(F)(F)F)c2n1 as the compound, how does the pIC50 (Plasmodium falciparum) read?
**A.** 4.50

**Q.** What about the pEC50 [1] of the same compound?
**A.** 4.76

**Q.** And the selectivity ratio [2]?
**A.** 0.5

**Q.** What does the source list for Cc1nnc(Nc2cc(C(F)(F)F)nc3c(C(F)(F)F)cccc23)[nH]1?
**A.** pIC50 (Plasmodium falciparum): 7.08; pEC50 [1]: 4.96; selectivity ratio [2]: 132; Activity (Plasmodium berghei [7]): 66%; Activity (Plasmodium berghei [8]): 30%; Activity (Plasmodium berghei [9]): 23%; Survival (Plasmodium berghei [10]): 19 days

**Q.** With FC(F)(F)c1cc(NC2CCCCC2)c2cccc(C(F)(F)F)c2n1 as the compound, how does the pIC50 (Plasmodium falciparum) read?
**A.** 4.96

**Q.** And the pEC50 [1]?
**A.** 3.90

**Q.** What about the selectivity ratio [2] of the same compound?
**A.** 11.5

**Q.** With FC(F)(F)c1cc(Nc2ccncc2)c2cccc(C(F)(F)F)c2n1 as the compound, how does the pIC50 (Plasmodium falciparum) read?
**A.** 5.08

**Q.** And the pEC50 [1]?
**A.** < 3.25

**Q.** And the selectivity ratio [2]?
**A.** > 66.7

**Q.** And the Activity (Plasmodium berghei [7])?
**A.** 25%

**Q.** And the Activity (Plasmodium berghei [8])?
**A.** 42%

**Q.** And the Activity (Plasmodium berghei [9])?
**A.** 11%

**Q.** What about the Survival (Plasmodium berghei [10]) of the same compound?
**A.** 15 days

**Q.** With FC(F)(F)c1cc(Nc2nnc[nH]2)c2cccc(C(F)(F)F)c2n1 as the compound, how does the pIC50 (Plasmodium falciparum) read?
**A.** 5.54

**Q.** What about the pEC50 [1] of the same compound?
**A.** > 4.64

**Q.** And the selectivity ratio [2]?
**A.** < 8

**Q.** With FC(F)(F)c1cc(Nc2ccc3ccccc3c2)c2cccc(C(F)(F)F)c2n1 as the compound, how does the pIC50 (Plasmodium falciparum) read?
**A.** 5.02

**Q.** What about the pEC50 [1] of the same compound?
**A.** 4.91

**Q.** What about the selectivity ratio [2] of the same compound?
**A.** 1.2

**Q.** With FC(F)(F)c1cc(Nc2ccccc2)c2cccc(C(F)(F)F)c2n1 as the compound, how does the pIC50 (Plasmodium falciparum) read?
**A.** 4.55

**Q.** What about the pEC50 [1] of the same compound?
**A.** > 4.65

**Q.** And the selectivity ratio [2]?
**A.** < 0.83

**Q.** With Cc1nnc(Nc2cc(C(F)(F)F)nc3c(C(F)(F)F)cccc23)s1 as the compound, how does the pIC50 (Plasmodium falciparum) read?
**A.** 5.74

**Q.** What about the pEC50 [1] of the same compound?
**A.** 5.82

**Q.** And the selectivity ratio [2]?
**A.** 0.8
